# According to publication PMC6543826 (Bioorganic chemistry, 2018):
# Values joined by “and” are separate entries in the source; they are usually repeats but may differ in a detail not shown here. Equal entries are not always repeated. Where two headings read alike, the source gives them in different places.
# Experiments:
# [1] = target: ERK2 (Rattus norvegicus, UniProt P63086); assay: in vitro radioactive kinase assay, Ets-1 phosphorylation by ERK2; type: biochemical; conditions: 100 μM ATP /10mM Ets-1
# ERK2, sequence (P63086 whole entry): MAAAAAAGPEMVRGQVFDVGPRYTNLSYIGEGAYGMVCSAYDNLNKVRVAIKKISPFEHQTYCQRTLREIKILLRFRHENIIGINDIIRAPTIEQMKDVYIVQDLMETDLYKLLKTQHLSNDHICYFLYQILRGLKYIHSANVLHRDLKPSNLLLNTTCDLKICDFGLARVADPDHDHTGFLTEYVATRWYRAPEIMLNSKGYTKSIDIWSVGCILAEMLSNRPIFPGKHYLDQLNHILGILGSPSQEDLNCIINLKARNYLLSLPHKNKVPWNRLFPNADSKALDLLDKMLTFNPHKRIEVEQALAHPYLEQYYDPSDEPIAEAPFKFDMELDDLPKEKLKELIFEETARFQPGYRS
# Method in brief: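 Activated rat ERK2 (2 nM) was tested with His-Ets-1 (1–138) at 28–30 °C in HEPES pH 7.5 buffer with 11 mM MgCl2, BSA and 5% DMSO. Reactions were started with [γ-32P]ATP (10 or 100 μM).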
# [2] = system: MCF7; assay: cells; type: cell-based; conditions: MCF7, 10^−5 M, 48 h
# [3] = system: HCT-116; assay: cells; type: cell-based; conditions: HCT-116, 10^−5 M, 48 h
# [4] = system: NCI-H522; assay: cells; type: cell-based; conditions: NCI-H522, 10^−5 M, 48 h
# [5] = system: A498; assay: NCI-60 SRB screen, Renal cancer; type: cell-based, human; conditions: A498, 10^−5 M, 48 h
# [6] = system: SNB-19; assay: cells; type: cell-based; conditions: SNB-19, 10^−5 M, 48 h
# [7] = system: LOX IMVI; assay: cells; type: cell-based; conditions: 10^−5 M, 48 h
# [8] = system: NCI-H23; assay: cells; type: cell-based; conditions: NCI-H23, 10^−5 M, 48 h
# [9] = system: SK-MEL-28; assay: cells; type: cell-based; conditions: SK-MEL-28, 10^−5 M, 48 h
# [10] = system: HOP-62; assay: cells; type: cell-based; conditions: HOP-62, 10^−5 M, 48 h
# [11] = system: NCI-H226; assay: cells; type: cell-based; conditions: NCI-H226, 10^−5 M, 48 h
# [12] = system: SN12C; assay: cells; type: cell-based; conditions: 10^−5 M, 48 h
# [13] = system: MOLT-4; assay: cells; type: cell-based; conditions: MOLT-4, 10^−5 M, 48 h
# [14] = system: RPMI-8226; assay: cells; type: cell-based; conditions: RPMI-8226, 10^−5 M, 48 h
# [15] = system: OVCAR-5; assay: cells; type: cell-based; conditions: OVCAR-5, 10^−5 M, 48 h
# [16] = system: HT29; assay: cells; type: cell-based; conditions: HT29, 10^−5 M, 48 h
# [17] = system: IGROV1; assay: cells; type: cell-based; conditions: IGROV1, 10^−5 M, 48 h
# [18] = system: EKVX; assay: NCI-60 SRB screen, Non-small cell lung cancer; type: cell-based, human; conditions: 10^−5 M, 48 h
# [19] = system: UACC-62; assay: cells; type: cell-based; conditions: UACC-62, 10^−5 M, 48 h
# [20] = system: NCI-60 panel of tumor cell lines; conditions: for Average G%: average over tested NCI-60 cell lines, 10^−5 M (10 μM), 48 h
# [21] = system: K-562; assay: cells; type: cell-based; conditions: K-562, 10^−5 M, 48 h
# [22] = system: OVCAR-8; assay: cells; type: cell-based; conditions: OVCAR-8, 10^−5 M, 48 h
# [23] = system: SW-620; assay: cells; type: cell-based; conditions: SW-620, 10^−5 M, 48 h
# [24] = system: ACHN; assay: cells; type: cell-based; conditions: 10^−5 M, 48 h
# [25] = system: HCT-15; assay: cells; type: cell-based; conditions: HCT-15, 10^−5 M, 48 h
# [26] = system: KM 12; assay: cells; type: cell-based; conditions: KM 12, 10^−5 M, 48 h
# [27] = system: SK-OV-3; assay: cells; type: cell-based; conditions: SK-OV-3, 10^−5 M, 48 h
# [28] = system: SF-539; assay: cells; type: cell-based; conditions: SF-539, 10^−5 M, 48 h
# [29] = system: SK-MEL-2; assay: cells; type: cell-based; conditions: SK-MEL-2, 10^−5 M, 48 h
# [30] = system: NCI-H460; assay: cells; type: cell-based; conditions: NCI-H460, 10^−5 M, 48 h
# [31] = system: OVCAR-4; assay: cells; type: cell-based; conditions: OVCAR-4, 10^−5 M, 48 h
# [32] = system: T-47D; assay: cells; type: cell-based; conditions: T-47D, 10^−5 M, 48 h
# [33] = system: SF-268; assay: cells; type: cell-based; conditions: SF-268, 10^−5 M, 48 h
# [34] = system: RXF 393; assay: cells; type: cell-based; conditions: RXF 393, 10^−5 M, 48 h
# [35] = system: UO-31; assay: cells; type: cell-based; conditions: UO-31, 10^−5 M, 48 h
# [36] = system: MALME-3M; assay: cells; type: cell-based; conditions: MALME-3M, 10^−5 M, 48 h
# [37] = system: HCC-2998; assay: cells; type: cell-based; conditions: HCC-2998, 10^−5 M, 48 h
# [38] = system: HOP-92; assay: cells; type: cell-based; conditions: HOP-92, 10^−5 M, 48 h
# [39] = system: M14; assay: cells; type: cell-based; conditions: M14, 10^−5 M, 48 h
# [40] = system: U251; assay: cells; type: cell-based; conditions: U251, 10^−5 M, 48 h
# [41] = system: PC-3; assay: cells; type: cell-based; conditions: PC-3, 10^−5 M, 48 h
# [42] = system: DU-145; assay: cells; type: cell-based; conditions: DU-145, 10^−5 M, 48 h
# [43] = system: BT-549; assay: cells; type: cell-based; conditions: BT-549, 10^−5 M, 48 h
# [44] = system: MDA-MB-435; assay: cells; type: cell-based; conditions: MDA-MB-435, 10^−5 M, 48 h
# [45] = system: NCI-H322M; assay: cells; type: cell-based; conditions: 10^−5 M, 48 h
# [46] = system: A549/ATCC; assay: cells; type: cell-based; conditions: A549/ATCC, 10^−5 M, 48 h
# [47] = system: MDA-MB-468; assay: cells; type: cell-based; conditions: MDA-MB-468, 10^−5 M, 48 h
# [48] = system: CCRF-CEM; assay: cells; type: cell-based; conditions: 10^−5 M, 48 h
# [49] = system: OVCAR-3; assay: cells; type: cell-based; conditions: OVCAR-3, 10^−5 M, 48 h
# [50] = system: SK-MEL-5; assay: cells; type: cell-based; conditions: SK-MEL-5, 10^−5 M, 48 h
# [51] = system: SNB-75; assay: cells; type: cell-based; conditions: SNB-75, 10^−5 M, 48 h
# [52] = system: HL-60 (TB); assay: cells; type: cell-based; conditions: HL-60(TB), 10^−5 M, 48 h
# [53] = system: SF-295; assay: cells; type: cell-based; conditions: SF-295, 10^−5 M, 48 h
# [54] = system: SR; assay: cells; type: cell-based; conditions: 10^−5 M, 48 h
# [55] = ERK2 IC50 at 100 μM ATP /10mM Ets-1, Table 4
structure (smiles),measurement,setting,value
"O=C1c2ccccc2C(=O)c2c1oc1c2c(=O)[nH]c2ccc(Br)cc21 [3c, 2-Bromonaphtho[2′,3′:4,5]furo[3,2-c]quinoline-6,7,12(5H)-trione]",IC50,[1]; [55],> 100 µM
"Cc1ccc2[nH]c(=O)c3c4c(oc3c2c1)C(=O)c1ccccc1C4=O [3d, 2-Methylnaphtho[2′,3′:4,5]furo[3,2-c]quinoline-6,7,12(5H)-trione]",IC50,[1]; [55],59 ± 8.2 µM
"Cn1c(=O)c2c3c(oc2c2ccccc21)C(=O)c1ccccc1C3=O [3e, 5-Methylnaphtho[2′,3′:4,5]furo[3,2-c]quinoline-6,7,12(5H)-trione]",Growth percent (G%),[2],68.38%
same,Growth percent (G%),[3],71.69%
same,Growth percent (G%),[4],50.55%
same,Growth percent (G%),[5],93.29%
same,IC50,[1]; [55],21 ± 5.6 µM
same,Growth percent (G%),[6],93.29%
same,Growth percent (G%),[7],76.59%
same,Growth percent (G%),[8],78.33%
same,Growth percent (G%),[9],111.89%
same,Growth percent (G%),[10],81.77%
same,Growth percent (G%),[11],73.22%
same,Growth percent (G%),[12],81.84%
same,Growth percent (G%),[13],2.39%
same,Growth percent (G%),[14],51.06%
same,Growth percent (G%),[15],119.92%
same,Growth percent (G%),[16],73.69%
same,Growth percent (G%),[17],68.65%
same,Growth percent (G%),[18],70.67%
same,Growth percent (G%),[19],77.03%
same,NCI Cytotoxicity Screening Average G%,"[20]; Table 4, 10 μM one-dose screen",74%
same,Average G%,[20],74% and 74.32%
same,Growth percent (G%),[21],68.79%
same,Growth percent (G%),[22],85.32%
same,Growth percent (G%),[23],86.24%
same,Growth percent (G%),[24],75.49%
same,Growth percent (G%),[25],85.01%
same,Growth percent (G%),[26],91.54%
same,Growth percent (G%),[27],93.55%
same,Growth percent (G%),[28],97.17%
same,Growth percent (G%),[29],92.64%
same,Growth percent (G%),[30],78.50%
same,Growth percent (G%),[31],4.38%
same,Growth percent (G%),[32],9.70%
same,Growth percent (G%),[33],95.35%
same,Growth percent (G%),[34],100.91%
same,Growth percent (G%),[35],54.76%
same,Growth percent (G%),[36],113.45%
same,Growth percent (G%),[37],101.82%
same,Growth percent (G%),[38],100.92%
same,Growth percent (G%),[39],85.59%
same,Growth percent (G%),[40],90.22%
same,Growth percent (G%),[41],64.38%
same,Growth percent (G%),[42],90.97%
same,Growth percent (G%),[43],77.38%
same,Growth percent (G%),[44],103.73%
same,Growth percent (G%),[45],96.16%
same,Growth percent (G%),[46],81.67%
same,Growth percent (G%),[47],−9.91%
same,Growth percent (G%),[48],19.07%
same,Growth percent (G%),[49],21.58%
same,Growth percent (G%),[50],76.95%
same,Growth percent (G%),[51],64.39%
"CCn1c(=O)c2c(=O)c3c4c(oc3oc2c2ccccc21)C(=O)c1ccccc1C4=O [5b, 5-Ethyl-5H-naphthalen[2″,3″:4′,5′]furo[3′,2′:4′,5,6]pyrano[3,2-c]quinoline-6,7,8,13-tetraone]",Growth percent (G%),[2],92.37%
same,Growth percent (G%),[3],34.6%
same,Growth percent (G%),[4],65.5%
same,IC50,"[1]; read-out: ERK2 IC50 at 100 μM ATP /10mM Ets-1, Table 4",8.3 ± 1.5 µM
same,Growth percent (G%),[6],90.17%
same,Growth percent (G%),[7],32.39%
same,Growth percent (G%),[8],66.79%
same,Growth percent (G%),[52],−18.8%
same,Growth percent (G%),[53],95.07%
same,Growth percent (G%),[9],106.96%
same,Growth percent (G%),[10],80.29%
same,Growth percent (G%),[11],99.44%
same,Growth percent (G%),[12],106.07%
same,Growth percent (G%),[13],−24.49%
same,Growth percent (G%),[14],33.49%
same,Growth percent (G%),[15],117.77%
same,Growth percent (G%),[16],63.02%
same,Growth percent (G%),[17],68.31%
same,Growth percent (G%),[19],63.95%
same,Average G%,[20],65.81%
same,Growth percent (G%),[21],28.57%
same,Growth percent (G%),[22],10.25%
same,Growth percent (G%),[23],73.47%
same,Growth percent (G%),[24],79.61%
same,Growth percent (G%),[25],79.63%
same,Growth percent (G%),[26],86.61%
same,Growth percent (G%),[27],102.05%
same,Growth percent (G%),[28],89.92%
same,Growth percent (G%),[29],79.89%
same,Growth percent (G%),[30],83.68%
same,Growth percent (G%),[31],−99.52%
same,Growth percent (G%),[32],85.06%
same,Growth percent (G%),[33],84.32%
same,Growth percent (G%),[34],72.63%
same,Growth percent (G%),[35],112.5%
same,Growth percent (G%),[36],112.5%
same,Growth percent (G%),[37],100.59%
same,Growth percent (G%),[38],50.81%
same,Growth percent (G%),[39],89.81%
same,Growth percent (G%),[40],57.67%
same,Growth percent (G%),[41],81.82%
same,Growth percent (G%),[42],42.4%
same,Growth percent (G%),[43],93.67%
same,Growth percent (G%),[44],95.88%
same,Growth percent (G%),[45],97.72%
same,Growth percent (G%),[54],80.76%
same,Growth percent (G%),[46],82.36%
same,Growth percent (G%),[47],−9.96%
same,Growth percent (G%),[48],2.47%
same,Growth percent (G%),[49],−16.31%
same,Growth percent (G%),[50],67.42%
same,Growth percent (G%),[51],119.73%
